ChEMBL document CHEMBL1150363, “Synthesis, ligand-receptor modeling studies and pharmacological evaluation of novel 4-modified-2-aryl-1,2,4-triazolo[4,3-a]quinoxalin-1-one derivatives as potent and selective human A3 adenosine receptor antagonists” (Bioorg Med Chem, 2008)
Calls of active or inactive are those of the source. The calls are words filed in the database; no cut-off is given here.

Assays:
[1] = species: Rattus norvegicus; test: Inhibition of fEPSP amplitude in Wistar rat cerebral ischemia model at 10 nM treated after 7 mins of oxygen and glucose deprivation; format: functional
Summary of the method: (§1)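 Rat hippocampal slices, CA1 stratum radiatum fEPSP evoked by 80 µs, 0.066 Hz pulses at 30–32 °C. Drug (10 nM) given 15 min before, during and 5 min after 7-min OGD (glucose-free aCSF, 95% N2–5% CO2). Amplitude expressed as % of baseline, with recovery assessed after reperfusion in oxygenated glucose aCSF. Means ± SEM.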

[2] = species: Rattus norvegicus; test: Effect on anoxic depolarization in Wistar rat cerebral ischemia model assessed as delay in appearance treated before 15 mins of oxygen and glucose deprivation; format: functional
Summary of the method: (§2)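 Rat hippocampal slices (400 µm), submerged and superfused with oxygenated aCSF at 30–32 °C. OGD made with glucose-free, N2-gassed aCSF for 7 or 30 min. Drug applied 15 min before, during and 5 min after OGD; 10 nM, with 0.5 nM–1 µM tested in 30-min runs. Anoxic depolarization recorded in CA1 as negative d.c. shift, with peak time from OGD onset. Means ± SEM; unpaired two-tailed t test.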

[3] = species: Rattus norvegicus; test: Effect on fEPSP amplitude under normoxic condition in Wistar rat cerebral ischemia model treated during oxygen and glucose deprivation; format: functional; summary of the method: as §1
[4] = target: T1, Adenosine receptor A3 (Homo sapiens, UniProt P0DMS8); test: Antagonist activity at human […] expressed in CHO cells assessed as inhibition of NECA-induced cAMP accumulation; format: functional, cell-based
T1 sequence (P0DMS8 whole entry): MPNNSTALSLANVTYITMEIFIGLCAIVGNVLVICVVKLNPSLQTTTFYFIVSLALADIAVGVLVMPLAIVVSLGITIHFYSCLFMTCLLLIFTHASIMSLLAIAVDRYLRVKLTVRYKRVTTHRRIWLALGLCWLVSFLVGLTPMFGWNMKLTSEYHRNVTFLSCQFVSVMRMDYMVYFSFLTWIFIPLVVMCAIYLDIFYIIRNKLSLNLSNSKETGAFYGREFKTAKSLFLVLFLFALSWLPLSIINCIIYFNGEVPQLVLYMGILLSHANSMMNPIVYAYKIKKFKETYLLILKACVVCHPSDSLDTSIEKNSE
Summary of the method: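 hA3-transfected CHO cells (~60,000/well, 48 h) preincubated 15 min at 37 °C with Ro 20-1724 (20 µM) and adenosine deaminase (1 U/mL). Compound (1 nM–10 µM, 15 min) added, then 100 nM NECA against 1 µM forskolin-stimulated cAMP. Stopped with 0.4 N HCl. cAMP measured by [3H]cAMP competitive binding-protein assay. Sigmoid non-linear regression; three separate experiments.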

[5] = target: T2, Adenosine receptor A3 (Rattus norvegicus) (UniProt P28647); test: Displacement of [3H](R)-PIA from adenosine A3 receptor in Wistar rat testis membrane at 1 uM; format: cell membranes
T2 sequence (whole entry): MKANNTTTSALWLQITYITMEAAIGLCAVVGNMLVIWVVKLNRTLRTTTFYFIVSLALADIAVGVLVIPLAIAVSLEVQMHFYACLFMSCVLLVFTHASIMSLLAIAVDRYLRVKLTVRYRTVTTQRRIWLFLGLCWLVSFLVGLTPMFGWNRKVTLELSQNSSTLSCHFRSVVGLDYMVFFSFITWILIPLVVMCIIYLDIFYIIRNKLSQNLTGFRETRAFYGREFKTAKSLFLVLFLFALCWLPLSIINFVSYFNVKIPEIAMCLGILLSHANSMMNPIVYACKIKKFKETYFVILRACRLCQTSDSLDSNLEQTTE
Summary of the method: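 Wistar rat testis membranes (0.1–0.2 mg protein) with 4 nM [3H](R)-PIA in 50 mM Tris/HCl pH 7.4, 1 mM EDTA, 10 mM MgCl2, plus 150 nM DPCPX to block A1 sites. Nonspecific binding defined with 15 µM (R)-PIA. Filtration, then scintillation counting. Percent inhibition at 1 µM.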

[6] = target: Adenosine receptor A2a (Homo sapiens, UniProt P29274); test: Displacement of [125I]NECA from human adenosine A2A receptor expressed in CHO cells at 10uM; format: cell-based; settings: in the assay text read “[3H]NECA” for “[125I]NECA”
Chain of Adenosine receptor A2a (P29274 whole entry): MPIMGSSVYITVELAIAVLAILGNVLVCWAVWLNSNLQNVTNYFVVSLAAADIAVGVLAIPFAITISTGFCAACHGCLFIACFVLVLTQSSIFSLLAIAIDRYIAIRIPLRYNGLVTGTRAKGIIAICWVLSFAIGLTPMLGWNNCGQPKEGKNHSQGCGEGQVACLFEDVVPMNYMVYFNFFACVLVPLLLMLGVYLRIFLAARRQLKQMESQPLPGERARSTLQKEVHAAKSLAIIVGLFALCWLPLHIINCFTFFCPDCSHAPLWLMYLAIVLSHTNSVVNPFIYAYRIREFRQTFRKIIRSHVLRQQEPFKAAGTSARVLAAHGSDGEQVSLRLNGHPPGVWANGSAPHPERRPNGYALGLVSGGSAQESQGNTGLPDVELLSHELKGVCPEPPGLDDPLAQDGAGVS
Summary of the method: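 hA2A stably expressed in CHO cells. Radioligand [3H]NECA (Kd 30 nM). Percentage inhibition of specific binding measured at 10 µM.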

[7] = species: Rattus norvegicus; test: Effect on fEPSP amplitude under normoxic condition in Wistar rat cerebral ischemia model treated after 5 mins of oxygen and glucose deprivation; format: functional; summary of the method: as §1
[8] = target: T1, Adenosine receptor A3; test: Displacement of [125I]AB-MECA from human cloned adenosine A3 receptor expressed in CHO cells; format: cell-based
Summary of the method: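 CHO cells stably expressing hA3. IC50 by non-linear regression over five displacer concentrations in triplicate, converted to Ki by Cheng-Prusoff. Ki values are means of four assays.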

[9] = target: T3, Adenosine receptor A1 (Homo sapiens) (UniProt P30542); test: Displacement of [3H]DPCPX from human cloned adenosine A1 receptor expressed in CHO cells at 10 uM
T3 sequence (whole entry): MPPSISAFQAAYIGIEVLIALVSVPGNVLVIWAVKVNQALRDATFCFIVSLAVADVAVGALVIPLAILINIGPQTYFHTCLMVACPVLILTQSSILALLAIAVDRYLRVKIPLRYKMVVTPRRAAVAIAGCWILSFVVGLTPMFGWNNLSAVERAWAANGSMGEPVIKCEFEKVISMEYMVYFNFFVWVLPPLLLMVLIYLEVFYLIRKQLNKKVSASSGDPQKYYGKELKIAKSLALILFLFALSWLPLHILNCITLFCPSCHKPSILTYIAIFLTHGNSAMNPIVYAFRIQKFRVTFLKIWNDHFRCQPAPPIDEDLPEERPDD

[10] = species: Rattus norvegicus; test: Effect on anoxic depolarization in Wistar rat cerebral ischemia model assessed as delay in appearance treated during oxygen and glucose deprivation; format: functional; summary of the method: as §2
[11] = species: Bos taurus; test: Displacement of [3H]CGS21680 from adenosine A2A receptor in bovine brain membrane at 10 uM; format: cell membranes
Summary of the method: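 Bovine striatal membranes, [3H]CGS 21680 (Kd 14 nM). Five displacer concentrations in triplicate, non-linear regression IC50, Cheng-Prusoff Ki, four assays. Single-point data are % inhibition at 10 µM.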

[12] = species: Rattus norvegicus; test: Effect on fEPSP amplitude under normoxic condition in Wistar rat cerebral ischemia model treated before 15 mins of oxygen and glucose deprivation; format: functional; summary of the method: as §1
[13] = species: Rattus norvegicus; test: Inhibition of anoxic depolarization in Wistar rat cerebral ischemia model at 10 nM treated after 7 mins of oxygen and glucose deprivation; format: functional; summary of the method: as §2
[14] = target: T4, Adenosine receptor A1 (Bos taurus, UniProt P28190); test: Displacement of [3H]DPCPX from adenosine A1 receptor in bovine brain membrane
T4 sequence (P28190 whole entry): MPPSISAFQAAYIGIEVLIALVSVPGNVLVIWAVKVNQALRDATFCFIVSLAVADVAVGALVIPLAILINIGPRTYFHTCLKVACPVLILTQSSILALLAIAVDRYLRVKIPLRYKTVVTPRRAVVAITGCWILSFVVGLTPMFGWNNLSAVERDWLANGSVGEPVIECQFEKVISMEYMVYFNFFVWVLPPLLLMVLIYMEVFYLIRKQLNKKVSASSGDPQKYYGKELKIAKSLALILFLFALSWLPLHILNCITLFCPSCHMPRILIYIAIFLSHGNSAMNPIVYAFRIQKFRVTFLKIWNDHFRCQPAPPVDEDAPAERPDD

[15] = target: T5, Adenosine receptor A1 (Rattus norvegicus, UniProt P25099); test: Displacement of [3H]DPCPX from adenosine A1 receptor in Wistar rat cerebral cortex; format: tissue-based
T5 sequence (P25099 whole entry): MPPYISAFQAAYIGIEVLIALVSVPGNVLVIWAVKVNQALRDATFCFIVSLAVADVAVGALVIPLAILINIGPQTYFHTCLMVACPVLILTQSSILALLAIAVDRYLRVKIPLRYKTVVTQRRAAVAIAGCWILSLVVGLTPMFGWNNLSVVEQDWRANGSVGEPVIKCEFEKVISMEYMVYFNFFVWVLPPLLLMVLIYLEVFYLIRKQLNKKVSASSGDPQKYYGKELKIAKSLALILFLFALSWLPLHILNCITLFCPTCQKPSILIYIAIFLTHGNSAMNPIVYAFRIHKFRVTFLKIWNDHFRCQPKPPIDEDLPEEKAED

`CS(=O)(=O)N(c1nc2ccccc2n2c(=O)n(-c3ccccc3)nc12)S(C)(=O)=O` was tested, and the Activity [1] was “Active”, the Activity [2] was 9.3 min and the Activity [3] was “inactive”. The EC50 [4] was 12 nM, the Activity [5] was 5% and the Activity [6] was 32%. For the same compound, the Activity [7] was “inactive”, the Ki [8] was 5.5 nM and the Activity [9] was 36%. For the same compound, the Activity [10] was 9.3 min, the Activity [11] was 56% and the Activity [12] was “inactive”. For the same compound, the Activity [13] was “Active”, the Ki [14] was 36 nM and the Ki [15] was 132 nM.
